Active and inactive are the calls of the source. The calls are words filed in the database; no cut-off is given here.
Key:
HCT-116 [1] = assay: Cytotoxicity against human HCT116 cells at 50 uM after 48 hrs by neutral red uptake assay; assay type: functional, cell-based
In short: (§1)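 After 24 h, a single 50 µM dose was given for 24 or 48 h, with DMSO controls. Neutral red uptake for 3 h at 50 µg/mL final, with read-out at OD 570 nm. Viability expressed as % of untreated cells, four wells per line.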

KMS-11 [2] = assay: Cytotoxicity against human KMS11 cells at 50 uM after 48 hrs by neutral red uptake assay; assay type: functional, cell-based; in short: as §1
HCT-116 [3] = assay: Cytotoxicity against human HCT116 cells after 24 hrs by neutral red uptake assay; assay type: functional; conditions: HCT-116, 24 h, read-out: LD50 (the source's name)
In short: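 Compounds added after 24 h for a 24 h dose-response, with DMSO vehicle controls. Neutral red 50 µg/mL final for 3 h, then fixation, acid-ethanol extraction and OD at 570 nm. LD50 taken from curves; mean ± standard error of ≥3 experiments.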

GBM [4] = assay: Cytotoxicity against human GBM cells at 50 uM after 48 hrs by neutral red uptake assay; assay type: functional, cell-based; in short: as §1
HCT-116 [5] = assay: Cytotoxicity against human HCT116 cells at 50 uM after 24 hrs by neutral red uptake assay; assay type: functional, cell-based; in short: as §1
GBM [6] = assay: Cytotoxicity against human GBM cells at 50 uM after 24 hrs by neutral red uptake assay; assay type: functional, cell-based; in short: as §1
KMS-11 [7] = assay: Cytotoxicity against human KMS11 cells at 50 uM after 24 hrs by neutral red uptake assay; assay type: functional, cell-based; in short: as §1
KMS-11 [8] = assay: Cytotoxicity against human KMS11 cells assessed as morphological changes at 12 uM after 24 hrs by neutral red uptake assay; assay type: functional, cell-based
In short: (§2)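 Cells in RPMI 1640 with 10% FCS (GBM primary culture, HCT-116) or 5% FCS (KMS-11), 2 mM glutamine, antibiotics, used at 70–80% confluency. Morphology examined alongside neutral red uptake viability.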

KMS-11 [9] = assay: Induction of apoptosis in human KMS11 cells assessed as fragmentation of nuclei at 20 uM after 24 hrs […]; assay type: functional
KMS-11 [10] = assay: Cytotoxicity against human KMS11 cells assessed as [3H]thymidine incorporation at 20 uM after 24 hrs; assay type: functional, cell-based
In short: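 KMS-11 (multiple myeloma plasma-cell line) in RPMI 1640 with 5% FCS, seeded at 500,000 cells/well in triplicate at 37 °C, 5% CO2. After 24 h, drug or vehicle added in fresh medium. After 24 h, pulsed with 1 μCi/well [3H]thymidine. Cells trypsin/EDTA-detached, harvested onto glass filters, counted by scintillation. Output as % of untreated cells; three independent experiments.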

KMS-11 [11] = assay: Induction of apoptosis in human KMS11 cells at 10 uM after 24 hrs by PC5-labeled Apo2.7 antibody based flow cytometry; assay type: functional
In short: (§3)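 KMS-11 cells treated 24 h at the stated concentrations, then stained with the phycoerythrin-labeled APO2.7 antibody kit, which detects mitochondrial 7A6 antigen. Analysed by flow cytometry and reported as % APO2.7-positive cells.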

GBM [12] = assay: Cytotoxicity against human GBM cells assessed as morphological changes at 12 uM after 24 hrs by neutral red uptake assay; assay type: functional, cell-based; in short: as §2
KMS-11 [13] = assay: Induction of apoptosis in human KMS11 cells assessed as fragmentation of nuclei at 10 uM after 24 hrs […]; assay type: functional
KMS-11 [14] = assay: Induction of apoptosis in human KMS11 cells assessed as Cleavage of Mcl-1 after 24 hrs by Western blotting; assay type: functional, cell-based
In short: (§4)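 KMS-11 cells treated 24 h. 5×10^6 cells lysed 40 min on ice (10 mM Tris pH 7.6, 150 mM NaCl, 5 mM EDTA, 1% Triton X-100, PMSF, aprotinin), cleared at 10,000 g. Equal BCA-quantified protein run on reducing SDS-PAGE and transferred to PVDF. Primary antibodies (PARP-1, Mcl-1, IκBα, phospho-IκBα) overnight at 4 °C, then HRP secondary 30 min, chemiluminescent detection.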

KMS-11 [15] = assay: Induction of apoptosis in human KMS11 cells assessed as hyperphosphorylation of IkappaB after 24 hrs by Western blotting; assay type: functional, cell-based; in short: as §4
KMS-11 [16] = assay: Induction of apoptosis in human KMS11 cells at 40 uM after 24 hrs by PC5-labeled Apo2.7 antibody based flow cytometry; assay type: functional; in short: as §3
KMS-11 [17] = assay: Induction of apoptosis in human KMS11 cells assessed as DNA fragmentation at 5 uM after 24 hrs by Hoechst staining; assay type: functional, cell-based
In short: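 KMS-11 cells on glass coverslips fixed in 2% formaldehyde 10 min and stained with Hoechst 33342 (1 µg/mL in PBS, 5 min). Nuclei viewed by epifluorescence microscopy under 350 nm excitation.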

KMS-11 [18] = assay: Induction of apoptosis in human KMS11 cells assessed as Cleavage of PARP-1 after 24 hrs by Western blotting; assay type: functional, cell-based; in short: as §4
HCT-116 [19] = assay: Cytotoxicity against human HCT116 cells assessed as morphological changes at 12 uM after 24 hrs by neutral red uptake assay; assay type: functional, cell-based; in short: as §2
KMS-11 [20] = assay: Induction of apoptosis in human KMS11 cells after 24 hrs by PC5-labeled Apo2.7 antibody based flow cytometry; assay type: functional, cell-based; in short: as §3

| SMILES | Activity (HCT-116 [1]) | Activity (KMS-11 [2]) | CC50 (HCT-116 [3]) | Activity (GBM [4]) | Activity (HCT-116 [5]) | Activity (GBM [6]) | Activity (KMS-11 [7]) | further results |
| --- | --- | --- | --- | --- | --- | --- | --- | --- |
| C[C@H](CCC(=O)O)[C@H]1CC[C@H]2[C@@H]3[C@H](O)C[C@@H]4C[C@H](O)CC[C@]4(C)[C@H]3CC[C@]12C [CHENODIOL] | inactive | inactive | > 50 µM | inactive | inactive | inactive | inactive | – |
| C[C@H](CCC(=O)N1CCN(c2ccccn2)CC1)[C@H]1CC[C@H]2[C@@H]3[C@H](O)C[C@@H]4C[C@H](O)CC[C@]4(C)[C@H]3CC[C@]12C | inactive | inactive | > 50 µM | inactive | inactive | inactive | inactive | – |
| C[C@H](CCC(=O)N1CCN(C/C=C/c2ccccc2)CC1)[C@H]1CC[C@H]2[C@@H]3[C@H](O)C[C@@H]4C[C@H](O)CC[C@]4(C)[C@H]3CC[C@]12C | – | – | 18.5 µM | – | Active | Active | Active | Activity (KMS-11 [8]): Active; Activity (KMS-11 [9]): 61%; Activity (KMS-11 [10]): Active; Activity (KMS-11 [11]): 37%; Activity (GBM [12]): Active; Activity (KMS-11 [13]): 5%; Activity (KMS-11 [14]): Active; Activity (KMS-11 [15]): Active; Activity (KMS-11 [16]): 86%; Activity (KMS-11 [17]): Active; Activity (KMS-11 [18]): Active; Activity (HCT-116 [19]): Active; Activity (KMS-11 [20]): Dose-dependent effect |
| C[C@H](CCC(=O)N1CCN(C/C=C/c2ccccc2)CC1)[C@H]1CC[C@H]2[C@@H]3CC[C@@H]4C[C@H](O)CC[C@]4(C)[C@H]3CC[C@]12C | inactive | inactive | > 50 µM | inactive | inactive | inactive | inactive | – |
| C[C@H](CCC(=O)N1CCN(c2ncccn2)CC1)[C@H]1CC[C@H]2[C@@H]3CC[C@@H]4C[C@H](O)CC[C@]4(C)[C@H]3CC[C@]12C | – | – | 50 µM | – | – | – | – | – |
| C[C@H](CCC(=O)N1CCN(c2ncccn2)CC1)[C@H]1CC[C@H]2[C@@H]3[C@H](O)C[C@@H]4C[C@H](O)CC[C@]4(C)[C@H]3CC[C@]12C | – | – | 30 µM | – | – | – | – | – |
| C[C@H](CCC(=O)O)[C@H]1CC[C@H]2[C@@H]3CC[C@@H]4C[C@H](O)CC[C@]4(C)[C@H]3CC[C@]12C [LITHOCHOLIC ACID] | inactive | inactive | > 50 µM | inactive | inactive | inactive | inactive | – |
| c1ccc(N2CCNCC2)nc1 | inactive | inactive | – | inactive | inactive | inactive | inactive | – |
| C[C@H](CCC(=O)N1CCN(c2ccccn2)CC1)[C@H]1CC[C@H]2[C@@H]3CC[C@@H]4C[C@H](O)CC[C@]4(C)[C@H]3CC[C@]12C | – | – | 50 µM | – | – | – | – | – |
| c1cnc(N2CCNCC2)nc1 | inactive | inactive | – | inactive | inactive | inactive | inactive | – |
| C(=C\c1ccccc1)/CN1CCNCC1 | inactive | inactive | – | inactive | inactive | inactive | inactive | – |
